Laboratory results: ChEMBL document CHEMBL1143202

Legend:
Rattus norvegicus [1] = species: Rattus norvegicus; assay: Effect on oxygen consumption rate in Wistar Albino rat liver mitochondria assessed as inhibition in state 3 respiration at 25 uM in presence of succinate relative to control; assay type: functional; set-up: scale not given: the % may be the effect or the level left
In short: (§1)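 Isolated rat liver mitochondria respiring on glutamate or succinate as substrate; oxygen consumption recorded. State 3 is the rate after ADP addition and state 4 the rate after ADP is exhausted. The respiratory control coefficient (RCC) and ADP/O ratio were determined in the same runs. Flavone tested across 25–200 μM.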

Rattus norvegicus [2] = species: Rattus norvegicus; assay: Effect on respiratory control coefficient in Wistar Albino rat liver mitochondria at 50 uM in presence of succinate relative to control; assay type: functional; in short: as §1
Rattus norvegicus [3] = species: Rattus norvegicus; assay: Effect on respiratory control coefficient in Wistar Albino rat liver mitochondria at 25 uM in presence of succinate relative to control; assay type: functional; in short: as §1
Rattus norvegicus [4] = species: Rattus norvegicus; assay: Effect on oxygen consumption rate in Wistar Albino rat liver mitochondria assessed as inhibition in state 3 respiration at 50 uM in presence of succinate relative to control; assay type: functional; set-up: scale not given: the % may be the effect or the level left; in short: as §1
Rattus norvegicus [5] = species: Rattus norvegicus; assay: Effect on oxygen consumption rate in Wistar Albino rat liver mitochondria assessed as inhibition in state 3 respiration at 75 uM in presence of succinate relative to control; assay type: functional; set-up: scale not given: the % may be the effect or the level left; in short: as §1
Rattus norvegicus [6] = species: Rattus norvegicus; assay: Effect on oxygen consumption rate in Wistar Albino rat liver mitochondria assessed as inhibition in state 3 respiration at 100 uM in presence of succinate relative to control; assay type: functional; set-up: scale not given: the % may be the effect or the level left; in short: as §1
Rattus norvegicus [7] = species: Rattus norvegicus; assay: Effect on oxygen consumption rate in Wistar Albino rat liver mitochondria assessed as inhibition in state 3 respiration at 200 uM in presence of succinate relative to control; assay type: functional; set-up: scale not given: the % may be the effect or the level left; in short: as §1
Rattus norvegicus [8] = species: Rattus norvegicus; assay: Effect on ADP/O ratio in Wistar Albino rat liver mitochondria at 25 uM in presence of succinate relative to control; assay type: functional; in short: as §1
Rattus norvegicus [9] = species: Rattus norvegicus; assay: Effect on ADP/O ratio in Wistar Albino rat liver mitochondria at 50 uM in presence of succinate relative to control; assay type: functional; in short: as §1
Rattus norvegicus [10] = species: Rattus norvegicus; assay: Effect on ADP/O ratio in Wistar Albino rat liver mitochondria at 75 uM in presence of succinate relative to control; assay type: functional; in short: as §1
Rattus norvegicus [11] = species: Rattus norvegicus; assay: Effect on ADP/O ratio in Wistar Albino rat liver mitochondria at 100 uM in presence of succinate relative to control; assay type: functional; in short: as §1
Rattus norvegicus [12] = species: Rattus norvegicus; assay: Effect on oxygen consumption rate in Wistar Albino rat liver mitochondria assessed as inhibition in state 3 respiration at 25 uM in presence of sodium glutamate relative to control; assay type: functional; set-up: scale not given: the % may be the effect or the level left; in short: as §1
Rattus norvegicus [13] = species: Rattus norvegicus; assay: Effect on oxygen consumption rate in Wistar Albino rat liver mitochondria assessed as inhibition in state 3 respiration at 50 uM in presence of sodium glutamate relative to control; assay type: functional; set-up: scale not given: the % may be the effect or the level left; in short: as §1
Rattus norvegicus [14] = species: Rattus norvegicus; assay: Effect on oxygen consumption rate in Wistar Albino rat liver mitochondria assessed as inhibition in state 3 respiration at 75 uM in presence of sodium glutamate relative to control; assay type: functional; set-up: scale not given: the % may be the effect or the level left; in short: as §1
Rattus norvegicus [15] = species: Rattus norvegicus; assay: Effect on oxygen consumption rate in Wistar Albino rat liver mitochondria assessed as inhibition in state 3 respiration at 100 uM in presence of sodium glutamate relative to control; assay type: functional; set-up: scale not given: the % may be the effect or the level left; in short: as §1
Rattus norvegicus [16] = species: Rattus norvegicus; assay: Effect on oxygen consumption rate in Wistar Albino rat liver mitochondria assessed as inhibition in state 3 respiration at 200 uM in presence of sodium glutamate relative to control; assay type: functional; set-up: scale not given: the % may be the effect or the level left; in short: as §1
Rattus norvegicus [17] = species: Rattus norvegicus; assay: Effect on oxygen consumption rate in Wistar Albino rat liver mitochondria assessed as inhibition in state 4 respiration at 25 uM in presence of sodium glutamate relative to control; assay type: functional; set-up: scale not given: the % may be the effect or the level left; in short: as §1
Rattus norvegicus [18] = species: Rattus norvegicus; assay: Effect on oxygen consumption rate in Wistar Albino rat liver mitochondria assessed as inhibition in state 4 respiration at 50 uM in presence of sodium glutamate relative to control; assay type: functional; set-up: scale not given: the % may be the effect or the level left; in short: as §1
Rattus norvegicus [19] = species: Rattus norvegicus; assay: Effect on oxygen consumption rate in Wistar Albino rat liver mitochondria assessed as inhibition in state 4 respiration at 75 uM in presence of sodium glutamate relative to control; assay type: functional; set-up: scale not given: the % may be the effect or the level left; in short: as §1
Rattus norvegicus [20] = species: Rattus norvegicus; assay: Inhibition of NADH dehydrogenase in Wistar Albino rat liver mitochondria at 25 uM relative to control; set-up: scale not given: the % may be the effect or the level left
Rattus norvegicus [21] = species: Rattus norvegicus; assay: Inhibition of NADH dehydrogenase in Wistar Albino rat liver mitochondria at 75 uM relative to control; set-up: scale not given: the % may be the effect or the level left
Rattus norvegicus [22] = species: Rattus norvegicus; assay: Inhibition of NADH dehydrogenase in Wistar Albino rat liver mitochondria at 100 uM relative to control; set-up: scale not given: the % may be the effect or the level left
Rattus norvegicus [23] = species: Rattus norvegicus; assay: Inhibition of NADH dehydrogenase in Wistar Albino rat liver mitochondria at 200 uM relative to control; set-up: scale not given: the % may be the effect or the level left
Rattus norvegicus [24] = species: Rattus norvegicus; assay: Inhibition of NADH-cytochrome c reductase in Wistar Albino rat liver mitochondria at 25 uM relative to control; set-up: scale not given: the % may be the effect or the level left
Rattus norvegicus [25] = species: Rattus norvegicus; assay: Inhibition of NADH-cytochrome c reductase in Wistar Albino rat liver mitochondria at 50 uM relative to control; set-up: scale not given: the % may be the effect or the level left
Rattus norvegicus [26] = species: Rattus norvegicus; assay: Effect on oxygen consumption rate in Wistar Albino rat liver mitochondria assessed as inhibition in state 4 respiration at 25 uM in presence of succinate relative to control; assay type: functional; set-up: scale not given: the % may be the effect or the level left; in short: as §1
Rattus norvegicus [27] = species: Rattus norvegicus; assay: Effect on oxygen consumption rate in Wistar Albino rat liver mitochondria assessed as inhibition in state 4 respiration at 50 uM in presence of succinate relative to control; assay type: functional; set-up: scale not given: the % may be the effect or the level left; in short: as §1
Rattus norvegicus [28] = species: Rattus norvegicus; assay: Effect on oxygen consumption rate in Wistar Albino rat liver mitochondria assessed as inhibition in state 4 respiration at 75 uM in presence of succinate relative to control; assay type: functional; set-up: scale not given: the % may be the effect or the level left; in short: as §1
Rattus norvegicus [29] = species: Rattus norvegicus; assay: Effect on oxygen consumption rate in Wistar Albino rat liver mitochondria assessed as inhibition in state 4 respiration at 100 uM in presence of succinate relative to control; assay type: functional; set-up: scale not given: the % may be the effect or the level left; in short: as §1
Rattus norvegicus [30] = species: Rattus norvegicus; assay: Effect on respiratory control coefficient in Wistar Albino rat liver mitochondria at 75 uM in presence of succinate relative to control; assay type: functional; in short: as §1
Rattus norvegicus [31] = species: Rattus norvegicus; assay: Effect on respiratory control coefficient in Wistar Albino rat liver mitochondria at 100 uM in presence of succinate relative to control; assay type: functional; in short: as §1
Rattus norvegicus [32] = species: Rattus norvegicus; assay: Effect on oxygen consumption rate in Wistar Albino rat liver mitochondria assessed as inhibition in state 4 respiration at 100 uM in presence of sodium glutamate relative to control; assay type: functional; set-up: scale not given: the % may be the effect or the level left; in short: as §1
Rattus norvegicus [33] = species: Rattus norvegicus; assay: Effect on respiratory control coefficient in Wistar Albino rat liver mitochondria at 25 uM in presence of sodium glutamate relative to control; assay type: functional; in short: as §1
Rattus norvegicus [34] = species: Rattus norvegicus; assay: Effect on respiratory control coefficient in Wistar Albino rat liver mitochondria at 50 uM in presence of sodium glutamate relative to control; assay type: functional; in short: as §1
Rattus norvegicus [35] = species: Rattus norvegicus; assay: Effect on respiratory control coefficient in Wistar Albino rat liver mitochondria at 75 uM in presence of sodium glutamate relative to control; assay type: functional; in short: as §1
Rattus norvegicus [36] = species: Rattus norvegicus; assay: Effect on respiratory control coefficient in Wistar Albino rat liver mitochondria at 100 uM in presence of sodium glutamate relative to control; assay type: functional; in short: as §1
Rattus norvegicus [37] = species: Rattus norvegicus; assay: Effect on ADP/O ratio in Wistar Albino rat liver mitochondria at 25 uM in presence of sodium glutamate relative to control; assay type: functional; in short: as §1
Rattus norvegicus [38] = species: Rattus norvegicus; assay: Effect on ADP/O ratio in Wistar Albino rat liver mitochondria at 50 uM in presence of sodium glutamate relative to control; assay type: functional; in short: as §1
Rattus norvegicus [39] = species: Rattus norvegicus; assay: Effect on ADP/O ratio in Wistar Albino rat liver mitochondria at 75 uM in presence of sodium glutamate relative to control; assay type: functional; in short: as §1
Rattus norvegicus [40] = species: Rattus norvegicus; assay: Effect on ADP/O ratio in Wistar Albino rat liver mitochondria at 100 uM in presence of sodium glutamate relative to control; in short: as §1
Rattus norvegicus [41] = species: Rattus norvegicus; assay: Inhibition of NADH-cytochrome c reductase in Wistar Albino rat liver mitochondria at 75 uM relative to control; set-up: scale not given: the % may be the effect or the level left

COc1c(O)cc2oc(-c3ccc(O)c(O)c3)cc(=O)c2c1O
Activity (Rattus norvegicus [1]): 83% | Activity (Rattus norvegicus [2]): 55.1% | Activity (Rattus norvegicus [3]): 76.4% | Activity (Rattus norvegicus [4]): 55.2% | Activity (Rattus norvegicus [5]): 51.2% | Activity (Rattus norvegicus [6]): 45.4% | Activity (Rattus norvegicus [7]): 34.7% | Activity (Rattus norvegicus [8]): 85.8% | Activity (Rattus norvegicus [9]): 85.4% | Activity (Rattus norvegicus [10]): 81.6% | Activity (Rattus norvegicus [11]): 74.7% | Activity (Rattus norvegicus [12]): 84.9% | Activity (Rattus norvegicus [13]): 66% | Activity (Rattus norvegicus [14]): 54.9% | Activity (Rattus norvegicus [15]): 31.8% | Activity (Rattus norvegicus [16]): 19.8% | Activity (Rattus norvegicus [17]): 109% | Activity (Rattus norvegicus [18]): 102% | Activity (Rattus norvegicus [19]): 109% | Activity (Rattus norvegicus [20]): 42% | Activity (Rattus norvegicus [21]): 51% | Activity (Rattus norvegicus [22]): 50% | Activity (Rattus norvegicus [23]): 39% | Activity (Rattus norvegicus [24]): 54% | Activity (Rattus norvegicus [25]): 45% | Activity (Rattus norvegicus [26]): 106% | Activity (Rattus norvegicus [27]): 109% | Activity (Rattus norvegicus [28]): 121% | Activity (Rattus norvegicus [29]): 132% | Activity (Rattus norvegicus [30]): 52.9% | Activity (Rattus norvegicus [31]): 36.8% | Activity (Rattus norvegicus [32]): 99.4% | Activity (Rattus norvegicus [33]): 73% | Activity (Rattus norvegicus [34]): 66.5% | Activity (Rattus norvegicus [35]): 40.9% | Activity (Rattus norvegicus [36]): 24.9% | Activity (Rattus norvegicus [37]): 92.8% | Activity (Rattus norvegicus [38]): 85% | Activity (Rattus norvegicus [39]): 90.6% | Activity (Rattus norvegicus [40]): 88.6% | Activity (Rattus norvegicus [41]): 46%
